Where only a bound is given, the exact number is not on record here.

Broadly, the inhibition is the share of the control response that was lost under treatment. A high value points to strong suppression.

Test [1] concerns the target Angiotensin-converting enzyme (Rattus norvegicus) (UniProt P47820). The test is described as follows: Percentage inactivation of the angiotensin I induced vasopressor response in normotensive conscious rats after po administration at dose 0.15 mg/kg.
Test [2] has as its system Rattus norvegicus. As to the kind of experiment: Maximum percent change in mean arterial pressure by the compound over control after ip administration at 100 mg/kg dosage; 9-14. Conditions: route intraperitoneal.
For test [3], the target named is Angiotensin-converting enzyme (Rattus norvegicus) (UniProt P47820). As to the kind of experiment: The time to 50% recovery of the angiotensin I response was measured after po administration at 0.15 mg/kg; 10-20.
Test [4] addresses T1, Angiotensin-converting enzyme (Oryctolagus cuniculus, UniProt P12822).
T1 sequence (P12822 whole entry): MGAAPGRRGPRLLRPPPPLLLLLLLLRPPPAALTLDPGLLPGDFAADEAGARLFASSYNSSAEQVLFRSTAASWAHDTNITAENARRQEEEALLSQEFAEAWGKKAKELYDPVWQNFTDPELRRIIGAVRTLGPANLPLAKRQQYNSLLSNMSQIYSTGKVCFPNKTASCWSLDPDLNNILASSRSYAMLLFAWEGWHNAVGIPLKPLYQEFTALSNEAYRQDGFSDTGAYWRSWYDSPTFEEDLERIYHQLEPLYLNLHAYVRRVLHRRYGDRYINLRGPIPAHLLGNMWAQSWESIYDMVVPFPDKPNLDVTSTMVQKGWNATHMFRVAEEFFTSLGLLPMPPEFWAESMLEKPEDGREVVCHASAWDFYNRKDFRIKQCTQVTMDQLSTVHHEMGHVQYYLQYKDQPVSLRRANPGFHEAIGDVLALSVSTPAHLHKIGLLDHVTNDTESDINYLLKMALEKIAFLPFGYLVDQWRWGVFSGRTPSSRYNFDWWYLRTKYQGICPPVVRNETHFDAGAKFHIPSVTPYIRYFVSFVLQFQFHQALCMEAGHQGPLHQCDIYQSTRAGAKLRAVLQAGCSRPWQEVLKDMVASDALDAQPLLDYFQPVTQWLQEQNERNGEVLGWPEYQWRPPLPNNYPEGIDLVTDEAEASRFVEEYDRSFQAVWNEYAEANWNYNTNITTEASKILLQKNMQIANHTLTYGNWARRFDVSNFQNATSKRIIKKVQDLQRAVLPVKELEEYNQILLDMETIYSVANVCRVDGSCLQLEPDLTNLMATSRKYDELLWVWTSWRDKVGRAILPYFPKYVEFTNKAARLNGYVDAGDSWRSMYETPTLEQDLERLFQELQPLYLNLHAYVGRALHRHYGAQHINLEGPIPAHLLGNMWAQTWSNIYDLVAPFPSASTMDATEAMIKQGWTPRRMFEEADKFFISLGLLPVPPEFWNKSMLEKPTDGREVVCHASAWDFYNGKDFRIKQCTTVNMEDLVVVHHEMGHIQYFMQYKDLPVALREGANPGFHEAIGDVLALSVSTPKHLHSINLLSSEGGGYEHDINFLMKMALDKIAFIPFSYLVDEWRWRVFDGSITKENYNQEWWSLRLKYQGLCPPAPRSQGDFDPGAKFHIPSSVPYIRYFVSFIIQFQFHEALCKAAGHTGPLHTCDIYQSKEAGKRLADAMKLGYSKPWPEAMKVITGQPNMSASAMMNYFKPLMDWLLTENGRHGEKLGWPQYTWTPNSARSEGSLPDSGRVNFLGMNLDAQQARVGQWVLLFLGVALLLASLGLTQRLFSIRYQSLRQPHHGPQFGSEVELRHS
The test is described as follows: In vitro inhibition of Angiotensin I converting enzyme activity at pH 8.5 in rabbit lung. It is filed as tissue-based. Conditions: read-out: I50.

Test [5] has as its target T1, Angiotensin-converting enzyme. As to the kind of experiment: In vitro inhibition of Angiotensin I converting enzyme activity in rabbit lung. It is filed as tissue-based. Conditions: read-out: I50.
Test [6] addresses Angiotensin-converting enzyme (Rattus norvegicus) (UniProt P47820). As to the kind of experiment: Percentage inactivation of the angiotensin I induced vasopressor response in normotensive conscious rats after po administration at dose 0.60 mg/kg; 50-55.
Test [7] deals with Rattus norvegicus. The test is described as follows: Maximum percent change in mean arterial pressure by the compound over control after po administration at 100 mg/kg dosage; -(17-29). It is filed as functional, Artery. The method, boiled down:
(§1)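 Spontaneously hypertensive rats kept on a sodium-deficient diet received the agent orally. Value = maximum % change in mean arterial pressure over control. Duration = time outside a control area, defined as the means ±2 SD of arterial pressure and heart rate readings from 45 control rats.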

For test [8], the target named is Angiotensin-converting enzyme (Rattus norvegicus) (UniProt P47820). As to the kind of experiment: The time to 50% recovery of the angiotensin I response was measured after po administration at 0.6 mg/kg; 40-50.
Test [9] relates to Rattus norvegicus. As to the kind of experiment: Time taken by the compound to change arterial pressure outside the control area at a dose of 100 mg/kg, po; 5.5-15. It is filed as functional, Artery. The method, boiled down:
(§2)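 Spontaneously hypertensive rats kept on a sodium-deficient diet, single oral dose, arterial pressure and heart rate monitored. Duration is the time pressure lies outside a control area, defined as the means (±2 standard deviations) of arterial pressure and heart rate readings from 45 control rats. Range given across animals.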

Test [10] deals with Rattus norvegicus. As to the kind of experiment: Maximum percent change in mean arterial pressure by the compound over control after po administration at 100 mg/kg dosage. It is filed as functional, Artery. The method, boiled down: as §1
The test system of test [11] is Rattus norvegicus. The test is described as follows: Time taken by the compound to change arterial pressure outside the control area at a dose of 100 mg/kg, po. It is filed as functional, Artery. The method, boiled down: as §2
For test [12], the target named is Angiotensin-converting enzyme (Rattus norvegicus) (UniProt P47820). As to the kind of experiment: Percentage inactivation of the angiotensin I induced vasopressor response in normotensive conscious rats after po administration at dose 0.15 mg/kg; 55-76.
Test [13] has the same target. As to the kind of experiment: The time to 50% recovery of the angiotensin I response was measured after po administration at 0.15 mg/kg; 10-40.
Test [14] has the same target. As to the kind of experiment: Percentage inactivation of the angiotensin I induced vasopressor response in normotensive conscious rats after po administration at dose 0.15 mg/kg; 65-69.
Test [15] relates to Rattus norvegicus. The test is described as follows: Time taken by the compound to change arterial pressure outside the control area at a dose of 100 mg/kg, po; 2-12.5. It is filed as functional, Artery. The method, boiled down: as §2
Test [16] concerns Rattus norvegicus. As to the kind of experiment: The time to 50% recovery of the angiotensin I response was measured after po administration at 0.15 mg/kg; 10-50.
In test [17] the test system is Rattus norvegicus. As to the kind of experiment: Maximum percent change in mean arterial pressure by the compound over control after po administration at 100 mg/kg dosage; -(15-27). It is filed as functional, Artery. The method, boiled down:
as §1

Test [18] deals with Angiotensin-converting enzyme (Rattus norvegicus) (UniProt P47820). The test is described as follows: Percentage inactivation of the angiotensin I induced vasopressor response in normotensive conscious rats after po administration at dose 0.3 mg/kg; 15-17. The settings on record: at 0.3 mg/kg.
For test [19] the target is unchanged. As to the kind of experiment: The time to 50% recovery of the angiotensin I response was measured after po administration at 0.3 mg/kg.
For test [20] the target is unchanged. As to the kind of experiment: The time to 50% recovery of the angiotensin I response was measured after po administration at 1.5 mg/kg; 70-90.
The target is the same in test [21]. As to the kind of experiment: Percentage inactivation of the angiotensin I induced vasopressor response in normotensive conscious rats after po administration at dose 1.5 mg/kg; 71-81.
For test [22], the system named is Rattus norvegicus. The test is described as follows: Maximum percent change in mean arterial pressure by the compound over control after po administration at 50 mg/kg dosage; -(31-34). It is filed as functional, Artery. The method, boiled down: as §1
The subject of test [23] is Rattus norvegicus. As to the kind of experiment: Time taken by the compound to change arterial pressure outside the control area at a dose of 50 mg/kg, po; 3-19.5. It is filed as functional, Artery. The method, boiled down:
as §2

Test [24] addresses Angiotensin-converting enzyme (Rattus norvegicus) (UniProt P47820). As to the kind of experiment: Percentage inactivation of the angiotensin I induced vasopressor response in normotensive conscious rats after po administration at dose 0.80 mg/kg; 50-55.
Test [25] relates to Rattus norvegicus. As to the kind of experiment: Maximum percent change in mean arterial pressure by the compound over control after po administration at 100 mg/kg dosage; -(-32-40). It is filed as functional, Artery. The method, boiled down: as §1
The target in test [26] is Angiotensin-converting enzyme (Rattus norvegicus) (UniProt P47820). The test is described as follows: The time to 50% recovery of the angiotensin I response was measured after po administration at 0.8 mg/kg; 35-50.
For test [27] the target is unchanged. The test is described as follows: The time to 50% recovery of the angiotensin I response was measured after po administration at 0.15 mg/kg; 30-100.
Test [28] shares this target. As to the kind of experiment: Percentage inactivation of the angiotensin I induced vasopressor response in normotensive conscious rats after po administration at dose 0.15 mg/kg; 64-100.
The target is the same in test [29]. The test is described as follows: The time to 50% recovery of the angiotensin I response was measured after po administration at 0.3 mg/kg; 10-30.
Test [30] concerns Rattus norvegicus. The test is described as follows: Time taken by the compound to change arterial pressure outside the control area at a dose of 100 mg/kg, po; 15->24. It is filed as functional, Artery. The method, boiled down:
as §2

Test [31] concerns Rattus norvegicus. As to the kind of experiment: Maximum percent change in mean arterial pressure by the compound over control after po administration at 100 mg/kg dosage; -(-27-45). It is filed as functional, Artery. The method, boiled down: as §1
Test [32] deals with Angiotensin-converting enzyme (Rattus norvegicus) (UniProt P47820). The test is described as follows: Percentage inactivation of the angiotensin I induced vasopressor response in normotensive conscious rats after po administration at dose 0.3 mg/kg; 45-50.
In test [33] the target is T1, Angiotensin-converting enzyme. As to the kind of experiment: Compound was tested in vitro for inhibition of activity of rabbit lung Angiotensin I converting enzyme at pH 8.5; 0.14-10. The settings on record: read-out: I50.

Chain of Angiotensin-converting enzyme (Rattus norvegicus) (P47820 whole entry, looked up): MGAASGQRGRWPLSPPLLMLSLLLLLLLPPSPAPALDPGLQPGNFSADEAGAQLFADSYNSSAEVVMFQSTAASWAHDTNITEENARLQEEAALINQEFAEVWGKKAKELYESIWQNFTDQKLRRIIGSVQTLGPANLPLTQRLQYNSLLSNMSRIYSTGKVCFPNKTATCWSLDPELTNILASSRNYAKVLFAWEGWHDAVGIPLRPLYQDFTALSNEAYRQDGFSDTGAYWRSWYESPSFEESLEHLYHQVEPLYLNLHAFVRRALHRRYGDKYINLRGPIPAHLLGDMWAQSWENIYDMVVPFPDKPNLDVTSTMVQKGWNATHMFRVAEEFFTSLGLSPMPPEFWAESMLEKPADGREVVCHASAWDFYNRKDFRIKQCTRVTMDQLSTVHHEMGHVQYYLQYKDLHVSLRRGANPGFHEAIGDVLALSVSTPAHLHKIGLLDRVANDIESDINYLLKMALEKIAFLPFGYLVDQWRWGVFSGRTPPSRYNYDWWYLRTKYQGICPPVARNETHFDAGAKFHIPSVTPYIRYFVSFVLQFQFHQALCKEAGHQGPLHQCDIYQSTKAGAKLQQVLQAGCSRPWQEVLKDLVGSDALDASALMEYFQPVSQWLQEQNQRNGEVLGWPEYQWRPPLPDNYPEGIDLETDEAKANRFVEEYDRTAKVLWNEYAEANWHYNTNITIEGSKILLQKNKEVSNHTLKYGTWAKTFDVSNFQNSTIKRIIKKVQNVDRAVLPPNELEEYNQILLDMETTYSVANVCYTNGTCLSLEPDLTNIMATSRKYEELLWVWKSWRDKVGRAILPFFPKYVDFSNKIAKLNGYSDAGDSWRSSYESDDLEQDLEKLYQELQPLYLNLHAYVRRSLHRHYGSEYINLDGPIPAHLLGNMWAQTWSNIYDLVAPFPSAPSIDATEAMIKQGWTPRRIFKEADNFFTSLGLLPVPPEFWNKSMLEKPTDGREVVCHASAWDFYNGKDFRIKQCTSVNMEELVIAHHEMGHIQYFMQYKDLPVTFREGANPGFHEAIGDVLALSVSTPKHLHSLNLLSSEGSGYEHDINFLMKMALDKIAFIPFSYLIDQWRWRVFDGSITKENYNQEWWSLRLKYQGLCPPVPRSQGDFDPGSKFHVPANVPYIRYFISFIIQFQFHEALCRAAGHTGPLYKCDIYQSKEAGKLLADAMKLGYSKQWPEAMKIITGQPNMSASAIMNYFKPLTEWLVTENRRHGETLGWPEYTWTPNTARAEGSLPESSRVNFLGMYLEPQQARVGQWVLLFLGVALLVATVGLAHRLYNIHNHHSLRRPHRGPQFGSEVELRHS

In test [1], `O=C1CN(C2CCCC2)C(=O)c2ccccc2S1` gave an inhibition of 5%. Also, the MAP in [2] was 9%. The Duration in test [3] amounted to 10 min. Further, the IC50 turned out to be 4800 nM in test [4] and 4500 nM in test [5].
`O=C1CN(C2CCCC2)C(=O)c2cccc(Cl)c2S1`: the IC50 in test [4] came out at 280 nM; in test [5] it was 210 nM. In [6], the inhibition worked out at 50%. Further, the MAP in test [7] is recorded as -17%. In addition, the Duration in test [8] is 40 min; in [9], 5.5 h.
Turning to `Cc1ccc(N2CC(=O)SCC(C)C2=O)cc1` (stereo not drawn), the MAP in [10] is given as -37%. Also, the figures for the Duration in test [11] and in test [13] were more than 1440 min and 10 min, respectively. For the same compound, the IC50 in test [4] was found to be 5 nM; in test [5], 21 nM. The compound further gave an inhibition in test [12] of 55%.
In turn, `CC1CSC(=O)CN(C2CCCC2)C1=O` (stereo not drawn) had an inhibition in test [14] of 65%. For the same compound, the IC50 in test [4] was 18 nM; in test [5], 13 nM. Further, the figures for the Duration in test [15] and in [16] were 2 h and 10 min, respectively. Besides, the MAP in [17] is on record as -15%.
On to `C[C@H]1CSC(=O)[C@@H]2Cc3ccccc3CN2C1=O` (mixture of isomers), for which, in [18], the inhibition came out at 15%. Also, in [19], the Duration amounted to 10 min.
Consider `Cc1ccc(N2CC(=O)SC(C)C2=O)cc1` (stereo not drawn), for which the figures for the IC50 in [4] and in test [5] were 26 nM and 85 nM, respectively. Also, the Duration is 70 min in [20] and 3 h in test [23]. For the same compound, the inhibition in test [21] was found to be 71%. The MAP in test [22] was -31%.
For `COc1cccc2c1SC(=O)CN(C1CCCC1)C2=O`, the results for the Duration in [11] and in [26] were more than 1440 min and 35 min, respectively. Moreover, the IC50 worked out at 380 nM in test [4] and 400 nM in test [5]. Further, the inhibition in test [24] worked out at 50%. Also, the MAP in test [25] was -32%.
As to `C[C@@H]1CSC(=O)[C@@H]2CCCN2C1=O`, the IC50 in [4] worked out at 17 nM; in test [5], 26 nM. In test [27], this compound had a Duration of 30 min. Besides, the inhibition in test [28] stood at 64%.
With `C[C@@H]1CSC(=O)[C@@H]2Cc3ccccc3CN2C1=O`, the Duration in test [29] came out at 10 min; in test [30] it was 900 min. The MAP in [31] is -27%. In test [32], this compound displayed an inhibition of 45%. Also, the IC50 in [5] turned out to be 12 nM.
Regarding `CC1SC(=O)C2CSCN2C1=O` (stereo not drawn), the IC50 amounted to 140 nM in test [33] and 380 nM in test [5].
